Compound activity (PubChem)
Only some compounds are listed: those with a hit (about 6% of all), similar ones and a draw of the others.
Jurkat viability – cytotoxicity toward Jurkat cells. Jurkat E6.1 viability, ATP luminescence, 48 h. inhibition, % at 4 µM. hit rate 1.2% among 56,000. AID 463;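 active = inhibition above the mean inhibition of all tested compounds plus 3 SD, cut at about 28% in these data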
HUVEC prolif 384 – human endothelial cell proliferation inhibition; HUVEC proliferation, CellTiter-Glo luminescence, 72 h; hits give low values; viability, % at 10 µM (by protocol); hit rate 1.1% among 86,000;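 active = viability at or below 30%; inactive = viability above 30%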;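 note: 100% = median luminescence of DMSO-only cell control wells on each plate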
Fibroblast inh – blocks proliferation of human lung fibroblasts; viability, % at 10 µM; LL 47 human lung fibroblast viability, ATP luminescence; hits give low values; AID 719; hit rate 1.1% among 85,000;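 active = viability at or below 50% in the single dose screen; inactive = viability above 50%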;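 note: compound exposure lasted 72 h before the ATP readout; 100% = median luminescence of untreated cell-only wells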
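Test system: LL 47 human lung fibroblasts / Incubation: 72 h compound exposure at 37 °C after overnight plating / Technique: luminescent ATP detection, CellTiter-Glo / Compound dosing: 0.1% DMSO in all compound wells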
cytoskel mod – cytoskeleton assembly modification. hit rate 0.18% among 91,000. inhibition, % at 2 µM. AID 836. HUVEC TNFa F-actin phalloidin imaging, high content;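 active = inhibition above the batch mean plus 3 SD and confirmed as a hit by visual image inspection, cut at about 30% in these data, passing the limit was not always enough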
Pyk2 oligo antag – Pyk2 (human) oligomerization antagonism; Q14289; Q293 cells, Pyk2 FERM NanoBiT luminescence; hits give low values; z-score (the deposit names both 25 µM and 10 µM); hit rate 0.83% among 99,000; AID 1347419;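 active = Z-score of -3 or lower, scaled per plate to the spread of control and sample wells; inactive = z-score above -3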;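 note: negative z-score means lost luminescence so less FERM oligomerization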
Target sequence (Q14289 whole entry, looked up): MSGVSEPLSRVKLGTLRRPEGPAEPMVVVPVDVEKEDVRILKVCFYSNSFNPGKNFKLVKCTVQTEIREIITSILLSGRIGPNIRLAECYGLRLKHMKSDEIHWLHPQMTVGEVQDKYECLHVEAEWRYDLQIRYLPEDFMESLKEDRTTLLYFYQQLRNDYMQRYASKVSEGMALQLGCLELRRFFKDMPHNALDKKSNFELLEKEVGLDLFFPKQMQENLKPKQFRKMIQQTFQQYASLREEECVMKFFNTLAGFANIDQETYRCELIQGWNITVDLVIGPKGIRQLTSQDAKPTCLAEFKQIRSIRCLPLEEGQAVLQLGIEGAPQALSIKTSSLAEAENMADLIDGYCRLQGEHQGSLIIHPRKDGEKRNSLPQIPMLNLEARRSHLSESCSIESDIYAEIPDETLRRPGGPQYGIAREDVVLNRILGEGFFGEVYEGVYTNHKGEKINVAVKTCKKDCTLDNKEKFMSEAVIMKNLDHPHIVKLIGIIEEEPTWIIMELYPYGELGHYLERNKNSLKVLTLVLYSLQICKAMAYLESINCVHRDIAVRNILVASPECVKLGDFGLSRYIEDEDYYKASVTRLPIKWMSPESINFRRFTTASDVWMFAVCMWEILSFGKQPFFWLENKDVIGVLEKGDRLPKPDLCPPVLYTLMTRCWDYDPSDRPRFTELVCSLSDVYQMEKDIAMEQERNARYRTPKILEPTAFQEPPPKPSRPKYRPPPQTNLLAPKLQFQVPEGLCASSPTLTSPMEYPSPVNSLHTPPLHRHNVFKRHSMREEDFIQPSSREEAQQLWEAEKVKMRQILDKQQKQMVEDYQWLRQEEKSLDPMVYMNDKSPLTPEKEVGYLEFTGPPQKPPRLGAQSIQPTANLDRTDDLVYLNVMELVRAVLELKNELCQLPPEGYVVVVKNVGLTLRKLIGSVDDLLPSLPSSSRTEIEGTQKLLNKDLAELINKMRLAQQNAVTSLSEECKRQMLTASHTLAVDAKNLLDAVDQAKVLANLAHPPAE
H69AR growth 86K – growth inhibitors of human H69AR lung tumor cells. H69AR lung tumor viability, ATP luminescence, 72 h; hits give low values. viability, % at 10 µM. hit rate 6% among 85,000. AID 598;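 active = viability at or below 40%; inactive = viability above 40%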;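 note: multidrug resistant small cell line overexpressing MRP-1 efflux transporter; 100% = mean luminescence of untreated control wells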
Starred values were filed as active, the others as inactive; . = no result shown.

SMILES	Jurkat viability	HUVEC prolif 384	Fibroblast inh	cytoskel mod	Pyk2 oligo antag	H69AR growth 86K
Cc1nc(NC2=NCN(Cc3cccnc3)CN2)nc2c(C)cccc12	2	70	52	.	.	37*
Cc1cc2c(cc1C)N(C(=O)CSc1nncn1C)C(C)(C)c1ssc(=S)c1-2	.	95	98	2	-1.9	70
COc1ccccc1CNc1nc2ccccc2n1CCN1CCCCC1	11	78	85	27	-0.62	36*
Cc1ccc(SCc2cn3c(C)csc3n2)cc1	-2	108	100	-25	-0.32	97
Cc1nc2ccccc2n1CCc1nc2c3ccccc3nc(SCC(=O)NCc3ccco3)n2n1	1	79	10*	-49	0.08	21*
Cc1ccc(S(=O)(=O)/N=C(\CSC(N)=O)Nc2ccccc2)cc1	.	96	96	11	0.57	24*
CCOC(=O)C1CCN(c2c(N3CCN(c4ccccc4OC)CC3)c(=O)c2=O)CC1	1	100	103	.	.	73
O=C(Cc1ncc(C(F)(F)F)cc1Cl)Nc1ccc(F)cc1	.	.	.	26	1.2	.
c1ccc(COc2ccc(OCCCNC3CCCC3)cc2)cc1	.	59	76	3	-0.12	40*
CCOC(=O)c1nnc(-c2ccc(C)cc2)nc1Oc1ccc(Cl)cc1Cl	.	.	.	11	0.98	.
COc1ccc(C2CC(c3ccccc3)Nc3nc(NC(=O)c4cccs4)nn32)cc1 (centres undefined)	6	82	88	3	-3.5*	83
CCc1nnc(NC(=O)CSc2nnc(-c3ccccc3O)n2CC)s1	.	108	91	3	-0.58	88
CCOC(=O)CC(=O)CSc1nc2c(cc1C#N)CCC2	.	76	101	-20	0.23	35*
CCc1ccc2[nH]c(=O)c(CN(CCCN3CCOCC3)C(=O)Nc3ccc(Cl)cc3)cc2c1	5	28*	77	-14	-0.02	27*
Cc1ccc2nc(-c3cccc(NC(=O)c4ccco4)c3)[nH]c2c1	5	60	.	21	-0.93	21*
CCOC(=O)N1CCc2c(sc3c2C(=O)NC(c2ccccc2)N3)C1 (centres undefined)	-2	56	61	2	-2	32*
CCCCNC(=S)NNC(=O)c1cccnc1	.	96	107	6	1.4	96
COc1ccc(C(=O)N(CC2CCCO2)C(C(=O)NC2CCCC2)c2ccc(Cl)cc2)cc1OC (centres undefined)	.	.	.	20	0.67	.
CCOC(=O)N1CCN(C(=O)c2ccc(C)c(S(=O)(=O)Nc3ccccc3)c2)CC1	7	93	89	13	-0.5	36*
Fc1ccc(C(c2nnnn2Cc2cccs2)N2CCN(c3ccccc3)CC2)cc1 (centres undefined)	.	118	97	-1	-3.5*	95
Cc1ccc(N2C(N)=C(C#N)C(c3cccnc3)C3=C2CC(C)(C)CC3=O)cc1 (centres undefined)	2	87	79	.	0.48	24*
COc1ccc(OCCCSc2ncccn2)cc1	4	103	105	-11	-1.4	104
COC(=O)c1ccc(Cl)c(NC(C)=O)c1	-7	.	.	9	1	.
CCOC(=O)c1nnc(-c2ccc(C)cc2)nc1Sc1ccccc1Cl	.	69	84	8	-0.19	25*
COC(=O)c1cc(NC(=O)c2ccccc2)c(=O)oc1C/C=N\OCc1ccc(Cl)cc1Cl	.	92	97	-17	-0.1	99
SMILES	Jurkat viability	HUVEC prolif 384	Fibroblast inh	cytoskel mod	Pyk2 oligo antag	H69AR growth 86K
COc1ccc(-c2ccnc3nc(N4CCN(c5ccccc5)CC4)nn23)cc1	.	.	.	13	-0.94	.
C=CCNS(=O)(=O)c1ccc(OCC(=O)OC)cc1	11	99	94	20	1.2	103
C1CCN(c2nc(N3CCCCC3)nc(N3CCNCC3)n2)CC1	2	86	85	-2	0.7	0.4*
CC1Sc2ccccc2N(CC(=O)N(C(C)C)C(C)C)C1=O (centres undefined)	.	91	93	0	-0.03	89
Cc1cccc(OCC(=O)Nc2cccc(-c3nnc(-c4ccccc4)o3)c2)c1C	2	50	56	-23	0.58	9.8*
Cc1ccc(-c2csc(N3CCC(NS(=O)(=O)c4ccc5c(c4)OCCO5)CC3)n2)cc1	11	85	100	17	-0.08	99
CC(C)(C)C(=O)/C=c1\[nH]c(=O)/c(=C\c2ccc(F)cc2)s1	.	66	75	1	-1.3	18*
